{"source": "ChEMBL document CHEMBL1914308", "about": "“N-fused imidazoles as novel anticancer agents that inhibit catalytic activity of topoisomerase IIα and induce apoptosis in G1/S phase” (J Med Chem, 2011)", "key": {"HEK293 [1]": {"system": "HEK293", "assay": "Cytotoxicity against human HEK293 cells assessed as cell survival at 12 uM after 24 hrs by MTT assay", "type": "functional, cell-based"}, "[2]": {"target": "T1, DNA topoisomerase 2-alpha (Homo sapiens, UniProt P11388)", "T1 sequence (P11388 whole entry)": "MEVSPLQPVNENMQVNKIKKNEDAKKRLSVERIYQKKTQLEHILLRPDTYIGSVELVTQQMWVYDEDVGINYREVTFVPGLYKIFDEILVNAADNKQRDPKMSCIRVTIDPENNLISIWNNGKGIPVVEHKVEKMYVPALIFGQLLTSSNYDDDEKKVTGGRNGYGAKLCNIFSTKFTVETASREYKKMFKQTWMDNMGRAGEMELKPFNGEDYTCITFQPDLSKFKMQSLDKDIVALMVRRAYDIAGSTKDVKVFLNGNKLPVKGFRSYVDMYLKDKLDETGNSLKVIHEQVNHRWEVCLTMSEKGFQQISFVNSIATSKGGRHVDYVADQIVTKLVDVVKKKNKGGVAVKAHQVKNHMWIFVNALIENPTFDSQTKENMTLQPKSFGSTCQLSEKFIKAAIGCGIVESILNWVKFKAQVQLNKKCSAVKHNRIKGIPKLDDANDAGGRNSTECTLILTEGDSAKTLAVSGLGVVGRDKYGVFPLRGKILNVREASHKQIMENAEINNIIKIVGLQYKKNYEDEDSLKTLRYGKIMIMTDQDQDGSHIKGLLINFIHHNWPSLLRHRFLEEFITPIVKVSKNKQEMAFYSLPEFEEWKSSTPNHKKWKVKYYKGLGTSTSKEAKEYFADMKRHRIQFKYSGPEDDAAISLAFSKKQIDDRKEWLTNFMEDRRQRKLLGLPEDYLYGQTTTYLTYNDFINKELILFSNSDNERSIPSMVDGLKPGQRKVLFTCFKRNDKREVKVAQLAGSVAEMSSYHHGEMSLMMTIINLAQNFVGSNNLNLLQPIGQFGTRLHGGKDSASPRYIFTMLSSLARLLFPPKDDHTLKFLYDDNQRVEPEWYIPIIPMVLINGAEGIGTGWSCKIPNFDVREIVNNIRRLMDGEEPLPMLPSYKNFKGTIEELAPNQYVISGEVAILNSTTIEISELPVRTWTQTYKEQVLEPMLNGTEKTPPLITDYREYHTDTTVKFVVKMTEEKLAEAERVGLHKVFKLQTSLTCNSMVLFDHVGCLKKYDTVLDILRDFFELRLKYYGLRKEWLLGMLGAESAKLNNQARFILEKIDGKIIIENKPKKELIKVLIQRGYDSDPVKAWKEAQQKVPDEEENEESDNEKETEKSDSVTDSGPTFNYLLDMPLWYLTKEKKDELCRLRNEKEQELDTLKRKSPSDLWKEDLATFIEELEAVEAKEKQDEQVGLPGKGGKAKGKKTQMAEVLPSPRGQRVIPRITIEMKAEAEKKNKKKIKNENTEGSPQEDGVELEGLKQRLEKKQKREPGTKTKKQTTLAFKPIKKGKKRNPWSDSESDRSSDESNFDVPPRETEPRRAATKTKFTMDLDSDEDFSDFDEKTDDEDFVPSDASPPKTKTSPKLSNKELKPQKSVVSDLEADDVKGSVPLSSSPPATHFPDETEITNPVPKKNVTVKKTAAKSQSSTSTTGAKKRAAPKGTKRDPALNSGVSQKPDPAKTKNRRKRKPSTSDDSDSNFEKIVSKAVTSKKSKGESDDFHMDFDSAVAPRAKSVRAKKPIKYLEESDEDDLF", "assay": "Inhibition of etoposide poisoning activity against human recombinant DNA topoisomerase 2alpha assessed as enhancement of in relaxation of supercoiled plasmid pBR322 DNA at 100 uM after 30 mins by agarose gel electrophoresis"}, "[3]": {"target": "T1, DNA topoisomerase 2-alpha", "assay": "Inhibition of etoposide poisoning activity against human recombinant DNA topoisomerase 2alpha assessed as enhancement of in relaxation of supercoiled plasmid pBR322 DNA at 200 uM after 30 mins by agarose gel electrophoresis in presence of etoposide"}, "HEK293 [4]": {"system": "HEK293", "assay": "Induction of cell cycle arrest in human HEK293 cells assessed as accumulation at S phase at 25 uM after 48 hrs by propidium iodide staining-based FACS analysis (reference value: 16.91 +/- 1.0%)", "type": "functional"}, "Vero": {"system": "Vero", "assay": "Cytotoxicity activity against african green monkey Vero assessed as cell survival at 12 uM after 48 hrs by MTT assay", "type": "cell-based", "settings": "chlorocebus sabaeus"}, "HEK293 [5]": {"system": "HEK293", "assay": "Cytotoxicity against human HEK293 cells assessed as cell survival at 12 uM after 48 hrs by MTT assay", "type": "functional", "settings": "HEK293, 48 h, read-out: Activity", "procedure,_shortened": "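MTT survival of HEK 293 and Vero cells after 48 h with compound at graded concentrations. DMEM, 10% FBS, 37 °C, 5% CO2; dilutions in DMEM from 100 mM DMSO stock, added at 60–70% confluence. Mean ± SD of three independent experiments.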"}, "HEK293 [6]": {"system": "HEK293", "assay": "Induction of apoptosis in human HEK293 cells assessed as apoptotic cells at 15 uM after 48 hrs by propidium iodide staining-based FACS analysis (reference value: 4.88 +/- 0.8%)", "type": "functional"}, "[7]": {"target": "T1, DNA topoisomerase 2-alpha", "assay": "Inhibition of human topoisomerase 2 alpha-mediated decatenation of kDNA by agarose gel electrophoresis", "procedure,_shortened": "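kDNA decatenation by hTopoIIα run at 10 to 100 μM compound under the standard decatenation conditions (37 °C, 30 min, agarose gel, densitometry); IC50 taken from the concentration–inhibition plot.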"}, "HEK293 [8]": {"system": "HEK293", "assay": "Induction of apoptosis in human HEK293 cells assessed as decrease in Bcl-XL protein expression at 15 to 25 uM after 48 hrs by Western blot analysis", "type": "functional, cell-based", "procedure,_shortened": "(§1)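 Whole-cell extracts from HEK 293 cells after 48 h at graded concentrations, Western blotted for caspase-3, Bax, Bcl-XL and PARP (cleaved 86 kDa fragment); β-actin as loading control.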"}, "[9]": {"target": "T1, DNA topoisomerase 2-alpha", "assay": "Inhibition of human topoisomerase 2 alpha-mediated relaxation of pRYG plasmid DNA at 100 uM by agarose gel electrophoresis", "procedure,_shortened": "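250 ng supercoiled pRYG plasmid, 2–4 units hTopoIIα, 100 μM compound, ATP-containing Tris pH 8 buffer, 20 μL, 37 °C 30 min; SDS/proteinase K stop; 1% agarose in TAE without EtBr, post-stained 0.5 μg/mL EtBr; products quantified densitometrically.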"}, "HEK293 [10]": {"system": "HEK293", "assay": "Induction of apoptosis in human HEK293 cells assessed as increase in caspase 3 expression at 15 to 25 uM after 48 hrs by Western blot analysis", "type": "functional, cell-based", "procedure,_shortened": "as §1"}, "HEK293 [11]": {"system": "HEK293", "assay": "Anticlonogenic activity against human HEK293 cells assessed as inhibition of colony formation of cells at 25 uM after 48 hrs by crystal violet staining", "type": "functional, cell-based"}, "[12]": {"assay": "Anticlonogenic activity against african green monkey Vero after 48 hrs by crystal violet staining", "type": "ADME, cell-based", "settings": "chlorocebus sabaeus, Vero cells; read-out: LC50", "procedure,_shortened": "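HEK 293 and Vero cells were grown in DMEM with 10% FBS and 1% penicillin/streptomycin at 37 °C in 5% CO₂. At 60–70% confluence they were exposed for 48 h to a range of concentrations, diluted in DMEM from 100 mM DMSO stocks. Colony survival is expressed as %. Values are mean ± SD of three independent experiments; LC₅₀ is the concentration killing half the cells.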"}, "HEK293 [13]": {"system": "HEK293", "assay": "Induction of cell cycle arrest in human HEK293 cells assessed as accumulation at G1 phase at 25 uM after 48 hrs by propidium iodide staining-based FACS analysis (reference value: 61 +/- 0.9%)", "type": "functional"}, "[14]": {"assay": "Cytotoxicity against human MCF10A cells assessed as cell survival at 100 uM after 48 hrs by MTT assay", "type": "cell-based, MCF-10A", "settings": "read-out: Survival"}, "[15]": {"target": "T1, DNA topoisomerase 2-alpha", "assay": "Inhibition of etoposide poisoning activity against human recombinant DNA topoisomerase 2alpha assessed as enhancement of in relaxation of supercoiled plasmid pBR322 DNA at 200 uM after 30 mins by agarose gel electrophoresis"}, "HEK293 [16]": {"system": "HEK293", "assay": "Cytotoxicity against human HEK293 cells assessed as cell survival after 48 hrs by MTT assay", "type": "functional", "settings": "HEK293, 48 h, read-out: LC50 (the source's name)", "procedure,_shortened": "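HEK 293 cells were cultured in DMEM with 10% FBS and antibiotics at 37 °C in 5% CO₂. At 60–70% confluence they were treated for 48 h with various concentrations, diluted in DMEM from 100 mM DMSO stocks. Survival was read by MTT. LC₅₀ is the concentration killing 50% of cells. Data are mean ± SD of three independent experiments.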"}, "HEK293 [17]": {"system": "HEK293", "assay": "Induction of apoptosis in human HEK293 cells assessed as apoptotic cells at 25 uM after 48 hrs by propidium iodide staining-based FACS analysis (reference value: 4.88 +/- 0.8%)", "type": "functional"}, "HEK293 [18]": {"system": "HEK293", "assay": "Induction of apoptosis in human HEK293 cells assessed as increase in Bax/Bcl-XL ratio at 15 to 25 uM after 48 hrs by Western blot analysis", "type": "functional, cell-based", "procedure,_shortened": "as §1"}, "HEK293 [19]": {"system": "HEK293", "assay": "Induction of cell cycle arrest in human HEK293 cells assessed as accumulation at G2/M phase at 25 uM after 48 hrs by propidium iodide staining-based FACS analysis (reference value: 7.5 +/- 1.0%)", "type": "functional"}, "HEK293 [20]": {"system": "HEK293", "assay": "Induction of cell cycle arrest in human HEK293 cells assessed as accumulation at G1 phase at 35 uM after 48 hrs by propidium iodide staining-based FACS analysis (reference value: 61 +/- 0.9%)", "type": "functional"}, "HEK293 [21]": {"system": "HEK293", "assay": "Induction of cell cycle arrest in human HEK293 cells assessed as accumulation at S phase at 15 uM after 48 hrs by propidium iodide staining-based FACS analysis (reference value: 16.91 +/- 1.0%)", "type": "functional"}, "HEK293 [22]": {"system": "HEK293", "assay": "Anticlonogenic activity against human HEK293 cells assessed as inhibition of colony formation of cells at 20 to 100 uM after 48 hrs by crystal violet staining", "type": "functional, cell-based", "procedure,_shortened": "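Clonogenic survival in HEK 293 and Vero cells, 48 h exposure at graded concentrations; % survival plotted; mean ± SD of three independent experiments. Cells grown in DMEM with 10% FBS and 1% antibiotic at 37 °C, 5% CO2; compound diluted from 100 mM DMSO stock into DMEM, added at 60–70% confluence.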"}}, "note": "The source made the active and inactive calls. No cut-off for these calls is given here.", "data": [{"compound": "CC(C)(C)Nc1c(-c2ccc(C(=O)O)cc2)nc2ccccn12", "values": [{"measurement": "Activity", "setting": "HEK293 [1]", "value": "Active"}, {"measurement": "inhibition", "setting": "[2]", "value": "inactive"}, {"measurement": "inhibition", "setting": "[3]", "value": "inactive"}, {"measurement": "Activity", "setting": "HEK293 [4]", "value": 14.16, "unit": "%"}, {"measurement": "Activity", "setting": "Vero", "value": "Non-toxic"}, {"measurement": "viability at 12 µM", "setting": "HEK293 [5]", "value": "> 50", "unit": "%"}, {"measurement": "Activity", "setting": "HEK293 [6]", "value": 24.61, "unit": "%"}, {"measurement": "IC50", "setting": "[7]", "value": 52.7, "unit": "µM"}, {"measurement": "Activity", "setting": "HEK293 [8]", "value": "Active"}, {"measurement": "inhibition", "setting": "[9]", "value": "Active"}, {"measurement": "Activity", "setting": "HEK293 [10]", "value": "Active"}, {"measurement": "Activity", "setting": "HEK293 [11]", "value": "Active"}, {"measurement": "CC50 at 48 h", "setting": "[12]", "value": 98, "unit": "µM"}, {"measurement": "Activity", "setting": "HEK293 [13]", "value": 36.64, "unit": "%"}, {"measurement": "viability at 48 h, 100 µM", "setting": "[14]", "value": 75, "unit": "%"}, {"measurement": "inhibition", "setting": "[15]", "value": "inactive"}, {"measurement": "CC50", "setting": "HEK293 [16]", "value": 12, "unit": "µM"}, {"measurement": "Activity", "setting": "HEK293 [17]", "value": 27.46, "unit": "%"}, {"measurement": "Activity", "setting": "HEK293 [18]", "value": "Active"}, {"measurement": "Activity", "setting": "HEK293 [19]", "value": 8.93, "unit": "%"}, {"measurement": "Activity", "setting": "HEK293 [20]", "value": 21.52, "unit": "%"}, {"measurement": "Activity", "setting": "HEK293 [21]", "value": 13.92, "unit": "%"}, {"measurement": "inhibition", "setting": "HEK293 [22]", "value": "Dose-dependent effect"}]}]}
